Source: ChEMBL document CHEMBL3407336, “Discovery of 1H-pyrazol-3(2H)-ones as potent and selective inhibitors of protein kinase R-like endoplasmic reticulum kinase (PERK)” (J Med Chem, 2015)

Columns and labels:
[1] = Intrinsic clearance in rat microsomes; type: ADME, Microsome
[2] = Oral bioavailability in Sprague-Dawley rat at 2 mg/kg compound dosed in 1% Tween 80/99% OraPlus; type: ADME, organism-based; details: in vivo
Outline: (§1)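 PK in male Sprague-Dawley rats or male CD-1 mice. For iv, 1 mg/kg was given as a DMSO solution. For po, compound was given as a solution in the vehicle and at the dose named in each line, with MsOH-acidified vehicles at pH 2.0.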

[3] = Volume of distribution at steady state in Sprague-Dawley rat at 1 mg/kg, iv; type: ADME, organism-based; design: dose 1 mg/kg, route intravenous; details: in vivo, read-out: Vdss; outline: as §1
[4] = AUC in Sprague-Dawley rat at 2 mg/kg, po compound dosed in 1% Tween 80/99% OraPlus; type: ADME, organism-based; design: dose 2 mg/kg, route oral; details: plasma; outline: as §1
[5] = Mean residence time in Sprague-Dawley rat at 1 mg/kg, iv; type: ADME, organism-based; design: dose 1 mg/kg, route intravenous; details: in vivo; outline: as §1
[6] = Clearance in Sprague-Dawley rat at 1 mg/kg, iv; type: ADME, organism-based; design: dose 1 mg/kg, route intravenous; details: in vivo; outline: as §1
[7] = AUC in Sprague-Dawley rat at 2.5 mg/kg, po compound dosed in 1% Tween 80/2% HPMC/97% H2O with MsOH at pH 2; type: ADME, organism-based; design: dose 2.5 mg/kg, route oral; details: plasma; outline: as §1
[8] = Oral bioavailability in Sprague-Dawley rat at 2.5 mg/kg compound dosed in 1% Tween 80/2% HPMC/97% H2O with MsOH at pH 2; type: ADME, organism-based; details: in vivo; outline: as §1
[9] = Oral bioavailability in Sprague-Dawley rat at 2.5 mg/kg compound dosed in 1% Pluronic F68/1% HPMC/15% Captisol/83% H2O with MsOH at pH 2; type: ADME, organism-based; details: in vivo; outline: as §1
[10] = AUC in Sprague-Dawley rat at 2.5 mg/kg, po compound dosed in 1% Pluronic F68/1% HPMC/15% Captisol/83% H2O with MsOH at pH 2; type: ADME, organism-based; design: dose 2.5 mg/kg, route oral; details: plasma; outline: as §1
Mus musculus [11] = assay: Mean residence time in CD1 mouse at 1 mg/kg, iv; type: ADME, organism-based; design: dose 1 mg/kg, route intravenous; details: in vivo; outline: as §1
[12] = AUC in CD1 mouse at 2.5 mg/kg, po compound dosed in 1% Pluronic F68/1% HPMC/15% Captisol/83% H2O with MsOH at pH 2; type: ADME, organism-based; design: dose 2.5 mg/kg, route oral; details: plasma; outline: as §1
Mus musculus [13] = assay: Volume of distribution at steady state in CD1 mouse at 1 mg/kg, iv; type: ADME, organism-based; design: dose 1 mg/kg, route intravenous; details: in vivo; outline: as §1
[14] = Oral bioavailability in CD1 mouse at 2.5 mg/kg compound dosed in 1% Pluronic F68/1% HPMC/15% Captisol/83% H2O with MsOH at pH 2; type: ADME, organism-based; details: in vivo; outline: as §1

| SMILES | Vd [3] | MRT [5] | clearance [6] | bioavailability [9] | AUC [10] | further results |
| --- | --- | --- | --- | --- | --- | --- |
| CNc1ncc2cc(-c3c(C)ccc(C(=O)c4c(-c5ccccc5)n(C)n(-c5ccccc5)c4=O)c3N)ccc2n1 | – | – | – | – | – | microsomal CLint [1]: 29 µL/min/mg |
| COc1cc2nccc(Oc3ccc(NC(=O)c4c(-c5ccccc5)n(C)n(-c5ccccc5)c4=O)nc3)c2cc1OC | 0.73 L/kg | 10.4 h | 1.17 mL/min/kg | – | – | bioavailability [2]: 50%; AUC [4]: 20.2 µM·h |
| CNc1ncc2cc(-c3cc(C(=O)c4c(-c5ccccc5)n(C)n(-c5ccccc5)c4=O)ccc3C)ccc2n1 | – | – | – | – | – | microsomal CLint [1]: 497 µL/min/mg |
| CNc1ncc2cc(-c3cc(C(=O)c4c(-c5ccccc5)n(C)n(-c5ccccc5)c4=O)ccc3N)ccc2n1 | 0.56 L/kg | 0.5 h | 16.7 mL/min/kg | – | – | AUC [7]: 0.8 µM·h; bioavailability [8]: 18% |
| CNc1ncc2cc(-c3cc(C(=O)c4c(-c5ccccc5)n(C)n(-c5ccccc5)c4=O)ccc3Cl)ccc2n1 | – | – | – | – | – | microsomal CLint [1]: 167 µL/min/mg |
| CNc1ncc2c(F)c(-c3c(C)ccc(C(=O)c4c(-c5ccccc5)n(C)n(-c5ccccc5)c4=O)c3N)ccc2n1 | 2.2 L/kg | 3.9 h | 9.5 mL/min/kg | 48% | 3.8 µM·h | – |
| CNc1ncc2c(Cl)c(-c3c(C)ccc(C(=O)c4c(-c5ccccc5)n(C)n(-c5ccccc5)c4=O)c3N)ccc2n1 | 2.7 L/kg | 5.5 h | 8.33 mL/min/kg | 49% | 3.7 µM·h | – |
| Cc1ncc2cc(-c3c(C)ccc(C(=O)c4c(-c5ccccc5)n(C)n(-c5ccccc5)c4=O)c3N)ccc2n1 | 2.6 L/kg | 1.4 h | 36.7 mL/min/kg | 69% | 1.2 µM·h | – |
| Cc1nc2ccc(-c3c(C)ccc(C(=O)c4c(-c5ccccc5)n(C)n(-c5ccccc5)c4=O)c3N)cc2s1 | 3.1 L/kg | 2.2 h | 23.3 mL/min/kg | 3% | 0.1 µM·h | – |
| CNc1nc2ccc(-c3c(C)ccc(C(=O)c4c(-c5ccccc5)n(C)n(-c5ccccc5)c4=O)c3N)cc2s1 | 2 L/kg | 3.1 h | 10.7 mL/min/kg | 35% | 2.5 µM·h | – |
| Cc1ccc(C(=O)c2c(-c3ccccc3)n(C)n(-c3ccccc3)c2=O)c(N)c1-c1ccc2nc(N)sc2c1 | 6.5 L/kg | 2.2 h | 50 mL/min/kg | 67% | 1 µM·h | – |
| Cc1ccc(C(=O)c2c(-c3ccccc3)n(C)n(-c3ccccc3)c2=O)c(N)c1-c1ccc2nc(C(F)F)sc2c1 | 5 L/kg | 5.3 h | 15.7 mL/min/kg | 76% | 3.4 µM·h | – |
| Cc1ccc(C(=O)c2c(-c3ccccc3)n(C)n(-c3ccccc3)c2=O)c(N)c1-c1ccc2nc(C(F)(F)F)sc2c1 | 8.1 L/kg | 10.8 h | 12.5 mL/min/kg | 83% | 3.2 µM·h | – |
| Cc1ccc2cc(-c3c(C)ccc(C(=O)c4c(-c5ccccc5)n(C)n(-c5ccccc5)c4=O)c3N)ccc2n1 | 3.6 L/kg | 2.3 h | 26.7 mL/min/kg | 55% | 1.4 µM·h | MRT (Mus musculus [11]): 5 h; AUC [12]: 8.8 µM·h; Vdss (Mus musculus [13]): 1.2 L/kg; bioavailability [14]: 46% |
| Cc1nc(N)c2c(-c3ccc4c(c3)CCN4C(=O)Cc3cc(F)cc(C(F)(F)F)c3)cn(C)c2n1 | 1.2 L/kg | 11.9 h | 1.67 mL/min/kg | 98% | 23.6 µM·h | – |
